ChEMBL document CHEMBL2040744, “Phenanthrene derivatives from Cymbidium Great Flower Marie Laurencin and their biological activities” (J Nat Prod, 2012)
Values after ≈ are worked out from the molar mass of the structure shown.

Tested on: Bacillus subtilis
Assay: Antibacterial activity against Bacillus subtilis NBRC 3134 after overnight incubation by microdilution method
Assay type: functional
Settings: not given
How it was run: (§1)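 Broth microdilution MIC. Strains were first grown on YP agar (1% polypeptone, 0.2% yeast extract, 0.1% MgSO4·7H2O, 6% agar) for 12 h, B. subtilis at 37 °C and K. pneumoniae at 27 °C. Samples came from a 10 mg/mL DMSO stock, serially diluted in 96-well plates of strain in YP medium, then incubated overnight at 37 °C. Ampicillin served as reference.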

Row | MIC [µM] | SMILES
1 | 0.36 (≈ 0.126 µg/mL) | CC1(C)S[C@@H]2[C@H](NC(=O)[C@H](N)c3ccccc3)C(=O)N2[C@H]1C(=O)O [AMPICILLIN]
2 | 4.88 (≈ 1.25 µg/mL) | COC1=CC(=O)C2=C(CCc3cccc(O)c32)C1=O [EPHEMERANTHOQUINONE B]
3 | 52.8 (≈ 15 µg/mL) | COc1ccc2c(ccc3cc(OC)c(O)c(OC)c32)c1
4 | 65.1 (≈ 18.8 µg/mL) | COc1c(O)c2c(c(OC)c1O)-c1c(O)cccc1CC2 [MARYLAURENCINOLS B]

Row | SMILES | MIC [µM]
5 | COc1cc2ccc3c(OC)c(O)ccc3c2c(OC)c1O | 250 (≈ 75.1 µg/mL)
6 | COc1cc2ccc3cccc(O)c3c2c(OC)c1O [BULBOPHYLLANTHRIN] | 185 (≈ 50.1 µg/mL)
7 | COc1cc2ccc3cc(O)ccc3c2c(OC)c1O | 185 (≈ 50.1 µg/mL)

Tested on: Klebsiella pneumoniae
Assay: Antibacterial activity against Klebsiella pneumoniae NBRC 3512 after overnight incubation by microdilution method
Assay type: functional
Settings: not given
How it was run: as §1

Row | SMILES | MIC [µM]
8 | CC1(C)S[C@@H]2[C@H](NC(=O)[C@H](N)c3ccccc3)C(=O)N2[C@H]1C(=O)O [AMPICILLIN] | 107 (≈ 37.5 µg/mL)
9 | COc1cc2ccc3cccc(O)c3c2c(OC)c1O [BULBOPHYLLANTHRIN] | 185 (≈ 50.1 µg/mL)

Tested on: HL-60
Assay: Cytotoxicity against human HL60 cells after 72 hrs by WST8 assay
Assay type: functional, cell-based
Settings: HL-60, 72 h
How it was run: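 HL-60 cells were kept in RPMI-1640 with 10% FBS at 37 °C under 5% CO2. Cells were seeded at 5 × 10^3 per well and preincubated 2 h, then exposed to compound in medium for 72 h. WST-8 was added for a further 3 h, and formazan absorbance was read at 450 nm to give IC50.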

Row | SMILES | IC50 [µM]
10 | COc1cc2ccc3c(OC)c(O)ccc3c2c(OC)c1O | 103
11 | COc1cc2c(c(O[C@@H]3O[C@H](CO)[C@@H](O)[C@H](O)[C@H]3O)c1O)-c1c(O)cccc1CC2 [MARYLAURENCINOSIDE A] | 52.4
12 | COc1c(O)cc2c(c1OC)-c1ccc(O)cc1CC2 [ERIANTHRIDIN] | 44.6
13 | COc1ccc2c(c1)CCc1cc(OC)c(O)c(OC)c1-2 | 31.8
14 | CO[C@@]12[C@H](COC(N)=O)C3=C(C(=O)C(C)=C(N)C3=O)N1C[C@@H]1N[C@@H]12 [MITOMYCIN] | 0.1
15 | COC1=CC(=O)C2=C(CCc3cccc(O)c32)C1=O [EPHEMERANTHOQUINONE B] | 2.8
16 | COc1cc2c(c(OC)c1O)-c1c(O)cccc1CC2 [MARYLAURENCINOLS A] | 96.8
17 | COc1ccc2c(ccc3cc(OC)c(O)c(OC)c32)c1 | 19.3
18 | COc1cc2ccc3cccc(O)c3c2c(OC)c1O [BULBOPHYLLANTHRIN] | 52.4
19 | COc1c(O)c2c(c(OC)c1O)-c1c(O)cccc1CC2 [MARYLAURENCINOLS B] | 174
20 | COc1cc2ccc3cc(O)ccc3c2c(OC)c1O | 34.2
